Data taken from ChEMBL document CHEMBL1140245, “Identification of antitumor activity of pyrazole oxime ethers” (Bioorg Med Chem Lett, 2005).
In brackets after ≈: the same amount, converted by molar mass.

Columns and labels:
SK-OV-3 = assay: Cytotoxic activity against SKOV-3 cell line (human solid ovarian tumor cell line); assay type: functional, cell-based
A549 [1] = assay: Cytotoxic activity against A549 cell line (non-small cell lung carcinoma); assay type: functional, cell-based, Homo sapiens
XF498 = assay: Cytotoxic activity against XF498 cell line (human CNS solid tumor); assay type: functional, cell-based
HCT-15 = assay: Cytotoxic activity against HCT15 cell line (human colon solid tumor cell line); assay type: functional, cell-based
SK-MEL-2 = assay: Cytotoxic activity against SKMEL-2 cell line; assay type: functional, cell-based, Homo sapiens
HepG2 = assay: In vitro antiproliferative activity against HepG2 cell line (human liver tumor) at 1 uM concentration; assay type: functional
Outline: (§1)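 Each cell line was exposed to test compound at a single concentration of 1 µM, and activity was reported as percent inhibition.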

MCF7 = assay: In vitro antiproliferative activity against MCF-7 cell line (human breast tumor) at 1 uM concentration; assay type: functional; outline: as §1
A549 [2] = assay: In vitro antiproliferative activity against A549 cell line (human lung tumor) at 1 uM concentration; assay type: functional; outline: as §1
MKN-45 = assay: In vitro antiproliferative activity against MKN45 cell line (human stomach tumor) at 1 uM concentration; assay type: functional; outline: as §1
[3] = Homo sapiens, SK-OV-3, read-out: IC50
[4] = Homo sapiens, A549, read-out: IC50
[5] = Homo sapiens, XF498, read-out: IC50
[6] = Homo sapiens, HCT-15, read-out: IC50
[7] = Homo sapiens, SK-MEL-2, read-out: IC50

Molecule | IC50 (SK-OV-3; [3]) | IC50 (A549 [1]; [4]) | IC50 (XF498; [5]) | IC50 (HCT-15; [6]) | IC50 (SK-MEL-2; [7]) | inhibition at 1 µM (HepG2) | inhibition at 1 µM (MCF7) | inhibition at 1 µM (A549 [2]) | inhibition at 1 µM (MKN-45) | further results
Cc1nn(C)c(Sc2ccccc2)c1/C=N/OCc1ccc(C(=O)OC(C)(C)C)cc1 | 0.92 µg/mL (≈ 2.1 µM) | 0.13 µg/mL (≈ 0.297 µM) | 0.28 µg/mL (≈ 0.64 µM) | 0.26 µg/mL (≈ 0.594 µM) | 4.91 µg/mL (≈ 11.2 µM) |  |  |  |  | 
Cc1nn(C)c(Oc2ccccc2)c1/C=N/OCc1ccc(C(=O)OC(C)(C)C)cc1 [FENPYROXYMATE] | 0.21 µg/mL (≈ 0.498 µM) | 0.12 µg/mL (≈ 0.285 µM) | 0.04 µg/mL (≈ 0.0949 µM) | 0.02 µg/mL (≈ 0.0474 µM) | 13.3 µg/mL (≈ 31.5 µM) |  |  |  |  | 
Cc1nn(C)c(Oc2ccccc2)c1/C=N/OCCN1CCN(Cc2ccc(C(=O)OC(C)(C)C)cc2)CC1 |  |  |  |  |  | 19.8% | 32% | 44.7% | 19.2% | 
Cc1nn(C)c(-n2cccc2)c1/C=N/OCc1ccc(C(=O)OC(C)(C)C)cc1 | 3.91 µg/mL (≈ 9.91 µM) | 1.64 µg/mL (≈ 4.16 µM) | 2.67 µg/mL (≈ 6.77 µM) | 2.48 µg/mL (≈ 6.29 µM) | 24.9 µg/mL (≈ 63.1 µM) |  |  |  |  | 
Cc1c(CO/N=C/c2c(-c3ccccc3)nn(-c3ccccc3)c2Oc2ccc(Cl)cc2)cccc1-c1ccccc1 |  |  |  |  |  | -14.8% | -17.5% | -10.1% | -15% | 
Cc1nn(C)c(-n2cccn2)c1/C=N/OCc1ccc(C(=O)OC(C)(C)C)cc1 | 9.63 µg/mL (≈ 24.4 µM) | 2.49 µg/mL (≈ 6.3 µM) | 5.51 µg/mL (≈ 13.9 µM) | 3.63 µg/mL (≈ 9.18 µM) | 28.8 µg/mL (≈ 72.8 µM) |  |  |  |  | 
Cc1nn(C)c(Oc2ccccc2)c1/C=N/OCCN1CCOCC1 |  |  |  |  |  | -40.5% | 5.4% | -19.4% | -28% | 
Cc1ccc(CO/N=C/c2c(C)nn(C)c2Oc2ccc(Cl)cc2)cc1 |  |  |  |  |  | 31.3% | 30.7% | 50% | 30.4% | 
COC(=O)c1ccc(CO/N=C/c2c(C)nn(C)c2Oc2ccc(Cl)cc2)cc1 |  |  |  |  |  | 20.3% | 33.6% | 49.9% | 26.1% | 
COc1cccc2c1C(=O)c1c(O)c3c(c(O)c1C2=O)C[C@@](O)(C(=O)CO)C[C@@H]3O[C@H]1C[C@H](N)[C@H](O)[C@H](C)O1 [DOXORUBICIN] | 0.09 µg/mL (≈ 0.166 µM) | 0.05 µg/mL (≈ 0.092 µM) | 0.09 µg/mL (≈ 0.166 µM) | 0.28 µg/mL (≈ 0.515 µM) | 0.07 µg/mL (≈ 0.129 µM) |  |  |  |  | 
Cc1nn(C)c(N2CCOCC2)c1/C=N/OCc1ccc(C(=O)OC(C)(C)C)cc1 | 8.87 µg/mL (≈ 21.4 µM) | 0.39 µg/mL (≈ 0.941 µM) | 1.04 µg/mL (≈ 2.51 µM) | 1.83 µg/mL (≈ 4.41 µM) | 16.7 µg/mL (≈ 40.3 µM) |  |  |  |  | 
CCOC(=O)c1ccc(CO/N=C/c2c(C)nn(C)c2Oc2ccc(Cl)cc2)cc1 |  |  |  |  |  | 27.4% | 33.9% | 48.2% | 20.9% | 
COc1ccc(CO/N=C/c2c(C)nn(C)c2Oc2ccc(Cl)cc2)cc1 |  |  |  |  |  | 13.9% | 37% | 43.9% | 28.1% | 
Cc1nn(-c2ccccn2)c(Oc2ccccc2)c1/C=N/OCc1ccc(C(=O)OC(C)(C)C)cc1 |  |  |  |  |  | -25.1% | -14.8% | -9.1% | -9.8% | 
CISPLATIN |  |  |  |  |  |  |  |  |  | IC50 (SK-OV-3; sk-ov-3): 3.42 µg/mL; IC50 (A549 [1]; a549): 3.09 µg/mL; IC50 (XF498; xf498): 3.47 µg/mL; IC50 (HCT-15; hct-15): 6.91 µg/mL; IC50 (SK-MEL-2; sk-mel-2): 3.28 µg/mL
CC(C)c1nn(-c2ccccc2)c(Oc2ccc(Cl)cc2)c1/C=N/OCc1ccc(C(F)(F)F)cc1 |  |  |  |  |  | -2.2% | -1.9% | -12.1% | -15.4% | 
Cc1nn(C)c(N(C)C)c1/C=N/OCc1ccc(C(=O)OC(C)(C)C)cc1 | 9.06 µg/mL (≈ 24.3 µM) | 2.76 µg/mL (≈ 7.41 µM) | 3.87 µg/mL (≈ 10.4 µM) | 6.22 µg/mL (≈ 16.7 µM) | 23.9 µg/mL (≈ 64.3 µM) |  |  |  |  | 
Cc1ccc(CO/N=C/c2c(C)nn(C)c2Oc2ccccc2)cc1 |  |  |  |  |  | 8.4% | 38.2% | 29.1% | 17.9% | 

Molecule | IC50 (SK-OV-3; [3]) | IC50 (A549 [1]; [4]) | IC50 (XF498; [5]) | IC50 (HCT-15; [6]) | IC50 (SK-MEL-2; [7]) | inhibition at 1 µM (HepG2) | inhibition at 1 µM (MCF7) | inhibition at 1 µM (A549 [2]) | inhibition at 1 µM (MKN-45) | further results
Cc1nn(C)c(Oc2ccccc2)c1/C=N/OCCN1CCN(Cc2ccccc2)CC1 |  |  |  |  |  | 6.7% | 23.4% | 28.4% | 10.5% | 
CC(C)c1nn(-c2ccccc2)c(Oc2ccc(Cl)cc2)c1/C=N/OCc1ccc(C(=O)OC(C)(C)C)cc1 |  |  |  |  |  | -14.7% | -4.9% | -10% | -27% | 
Cc1nn(C)c(Oc2ccccc2)c1/C=N/OCCN1CCCCC1 |  |  |  |  |  | -29% | 3.2% | -9.9% | -22.5% | 
Cc1nn(C)c(Oc2ccc(Cl)cc2)c1/C=N/OCc1ccc(C(=O)OC(C)(C)C)cc1 | 0.28 µg/mL (≈ 0.614 µM) | 0.1 µg/mL (≈ 0.219 µM) | 0.02 µg/mL (≈ 0.0439 µM) | 0.01 µg/mL (≈ 0.0219 µM) | 18.8 µg/mL (≈ 41.2 µM) |  |  |  |  | 
Cc1nn(-c2ccccc2)c(Oc2ccc(Cl)cc2)c1/C=N/OCc1ccc(C(=O)OC(C)(C)C)cc1 |  |  |  |  |  | -31.1% | -8.4% | -6.1% | -9.9% | 
Cc1nn(C)c(Oc2ccccc2)c1/C=N/OCc1cccc(-c2ccccc2)c1C |  |  |  |  |  | -13.2% | 24.4% | 5% | -12.1% | 
Cc1nn(C)c(Oc2ccccc2)c1/C=N/OCCN(C)C |  |  |  |  |  | -36.1% | 8.9% | -5.9% | -29% | 
COc1cccc(CO/N=C/c2c(C)nn(C)c2Oc2ccccc2)c1 |  |  |  |  |  | -41.2% | 8.4% | 1% | -19.6% | 
Cc1nn(C)c(Oc2ccc(Cl)cc2)c1/C=N/OCc1ccc(C(F)(F)F)cc1 |  |  |  |  |  | 20.6% | 16.4% | 50.9% | 27.6% | 
CCOC(=O)c1ccc(CO/N=C/c2c(C)nn(-c3ccccc3)c2Oc2ccc(Cl)cc2)cc1 |  |  |  |  |  | -31.8% | 12% | -9.9% | -17.8% | 
Cc1nn(C)c(Oc2ccccc2)c1/C=N/OCCN1CCCC1 |  |  |  |  |  | -25% | 7.7% | -8.2% | -24.2% | 
Cc1nn(C)c(N2CCCC2)c1/C=N/OCc1ccc(C(=O)OC(C)(C)C)cc1 | 3.19 µg/mL (≈ 8 µM) | 0.13 µg/mL (≈ 0.326 µM) | 0.12 µg/mL (≈ 0.301 µM) | 0.1 µg/mL (≈ 0.251 µM) | 14.4 µg/mL (≈ 36.2 µM) |  |  |  |  | 
Cc1nn(C)c(-n2ccnc2)c1/C=N/OCc1ccc(C(=O)OC(C)(C)C)cc1 | 14.1 µg/mL (≈ 35.6 µM) | 5.93 µg/mL (≈ 15 µM) | 8.15 µg/mL (≈ 20.6 µM) | 8.67 µg/mL (≈ 21.9 µM) | 9.35 µg/mL (≈ 23.6 µM) |  |  |  |  | 
Cc1nn(C)c(Oc2ccccc2)c1/C=N/OCc1ccc(C(F)(F)F)cc1 |  |  |  |  |  | 5.8% | 30.5% | 34.7% | 11% | 
Cc1nn(C)c(Oc2ccc(Cl)cc2)c1/C=N/OCc1ccc([N+](=O)[O-])cc1 |  |  |  |  |  | 18.4% | 27.1% | 39.6% | 24.6% | 
Cc1nn(C)c(Oc2ccccc2)c1/C=N/OCc1ccc([N+](=O)[O-])cc1 |  |  |  |  |  | -2.8% | 24% | 39.4% | 18.3% | 
Cc1nn(C)c(Oc2ccccc2)c1/C=N/OCCN1CCN(Cc2ccc(C(F)(F)F)cc2)CC1 |  |  |  |  |  | 14.4% | 37.7% | 39.7% | 15.4% | 
Cc1nn(C)c(-n2ccc3ccccc32)c1/C=N/OCc1ccc(C(=O)OC(C)(C)C)cc1 | 2.07 µg/mL (≈ 4.66 µM) | 0.43 µg/mL (≈ 0.967 µM) | 1.61 µg/mL (≈ 3.62 µM) | 1.57 µg/mL (≈ 3.53 µM) | 26.5 µg/mL (≈ 59.6 µM) |  |  |  |  | 
